Consider 15 compounds from ChEMBL document CHEMBL1944574, “Inhibition of monoamine oxidase by selected C6-substituted chromone derivatives” (Eur J Med Chem, 2012).

The target in data set [1] is T1, Amine oxidase [flavin-containing] A (Homo sapiens, UniProt P21397).
T1 sequence (P21397 whole entry): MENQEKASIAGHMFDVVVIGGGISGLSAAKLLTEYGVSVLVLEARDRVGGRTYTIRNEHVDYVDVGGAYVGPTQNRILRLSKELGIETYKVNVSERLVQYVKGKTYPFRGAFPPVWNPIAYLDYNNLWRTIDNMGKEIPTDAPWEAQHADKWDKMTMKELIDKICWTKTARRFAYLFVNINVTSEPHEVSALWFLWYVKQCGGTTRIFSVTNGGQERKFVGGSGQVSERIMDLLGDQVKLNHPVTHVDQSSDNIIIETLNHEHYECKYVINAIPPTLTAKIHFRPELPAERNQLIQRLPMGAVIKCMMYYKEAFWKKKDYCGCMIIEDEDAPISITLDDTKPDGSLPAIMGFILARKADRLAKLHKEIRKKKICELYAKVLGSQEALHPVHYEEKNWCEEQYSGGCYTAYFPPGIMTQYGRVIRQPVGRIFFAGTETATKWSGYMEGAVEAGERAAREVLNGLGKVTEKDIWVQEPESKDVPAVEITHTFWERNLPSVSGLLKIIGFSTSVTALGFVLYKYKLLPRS
Nature of the data set: Inhibition of recombinant human monoamine oxidase A expressed in insect microsomes using kynuramine as substrate after 20 mins by fluorescence spectrophotometry. Set-up: species or system Microsome. The procedure, abridged: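 Enzyme source: insect-cell microsomes with recombinant human MAO-A or MAO-B at 0.0075 mg protein/mL, with kynuramine as substrate. Buffer was potassium phosphate 100 mM, pH 7.4, made isotonic with 20.2 mM KCl. Six inhibitor concentrations (0–100 µM) spanned at least 3 log units. Incubation was 20 min at 37 °C, then stopped with 2 N NaOH. 4-Hydroxyquinoline was read by fluorescence ([…] nm as printed) against a 0.047–1.56 µM standard curve. IC50 came from sigmoidal fits of initial rate versus log inhibitor, in triplicate, mean ± SD.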

The target of data set [2] is T2, Amine oxidase [flavin-containing] B (Homo sapiens, UniProt P27338).
T2 sequence (P27338 whole entry): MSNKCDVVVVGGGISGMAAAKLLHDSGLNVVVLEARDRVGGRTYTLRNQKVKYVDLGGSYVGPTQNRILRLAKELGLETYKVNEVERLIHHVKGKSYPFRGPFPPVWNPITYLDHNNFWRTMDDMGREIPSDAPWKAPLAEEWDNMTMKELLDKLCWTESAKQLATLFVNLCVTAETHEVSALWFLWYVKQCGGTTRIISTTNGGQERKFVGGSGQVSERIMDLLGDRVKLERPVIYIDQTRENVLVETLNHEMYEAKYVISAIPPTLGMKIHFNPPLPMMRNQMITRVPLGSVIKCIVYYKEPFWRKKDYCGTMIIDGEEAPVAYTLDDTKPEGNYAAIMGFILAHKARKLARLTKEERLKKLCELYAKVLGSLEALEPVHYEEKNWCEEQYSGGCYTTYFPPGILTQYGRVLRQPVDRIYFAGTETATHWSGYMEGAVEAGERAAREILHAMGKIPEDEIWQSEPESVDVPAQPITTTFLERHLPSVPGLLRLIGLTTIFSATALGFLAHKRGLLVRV
In words: Inhibition of recombinant human monoamine oxidase B expressed in insect microsomes using kynuramine as substrate after 20 mins by fluorescence spectrophotometry. Set-up: species or system Microsome. The procedure, abridged:
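Enzyme source: insect-cell microsomes with recombinant human MAO-A or MAO-B at 0.0075 mg protein/mL, with kynuramine as substrate. Six inhibitor concentrations (0–100 µM) spanned at least 3 log units. Incubation was 20 min at 37 °C, then stopped with 2 N NaOH. IC50 came from sigmoidal fits of initial rate versus log inhibitor, in triplicate, mean ± SD.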

The species entered for data set [3] is Homo sapiens. In words: Selectivity index, ratio of IC50 for recombinant human monoamine oxidase A to IC50 for recombinant human monoamine oxidase B.
In data set [4] the target is T1, Amine oxidase [flavin-containing] A. Nature of the data set: Competitive inhibition of recombinant human monoamine oxidase A at 0.190 uM preincubated for 15 to 60 mins before kynuramine substrate addition measured after 15 mins. The note with it: 0.25 h, 0.19 µM.
The target of data set [5] is T2, Amine oxidase [flavin-containing] B. Nature of the data set: Competitive inhibition of recombinant human monoamine oxidase B at 0.064 uM preincubated for 15 to 60 mins before kynuramine substrate addition measured after 15 mins by Lineweaver-Burk plot analysis. The note with it: 0.25 h.

With `O=c1ccoc2ccc(OCc3ccc(C(F)(F)F)cc3)cc12`, the half-maximal inhibitory concentration (IC50) was found to be 879 nM in data set [1] and 2 nM in data set [2]. Also, in data set [3], the Ratio IC50 was 440.

Consider `O=c1ccoc2ccc(OCc3ccccc3)cc12`, for which the IC50 in data set [1] was found to be 3300 nM; in data set [2], 53 nM. Also, in data set [3], the Ratio IC50 was determined as 62.

In the case of `N#Cc1ccc(COc2ccc3occc(=O)c3c2)cc1`, the IC50 in data set [1] came to 175 nM; in data set [2], 22 nM. Also, the Ratio IC50 in data set [3] was 8.

As for `O=c1ccoc2ccc(OCc3ccc(F)cc3)cc12`, the IC50 in data set [1] stood at 322 nM.

With `O=c1ccoc2ccc(OCc3cccc(Cl)c3)cc12`, the IC50 stood at 424 nM in data set [1] and 3.6 nM in data set [2]. Moreover, the Ratio IC50 in data set [3] was 118.

As to `O=c1ccoc2ccc(OCCCc3ccccc3)cc12`, the IC50 was found to be 1910 nM in data set [1] and 57 nM in data set [2]. In addition, in data set [3], the Ratio IC50 was determined as 34.

On to `O=c1ccoc2ccc(OCCc3ccc(Br)cc3)cc12`, for which the IC50 worked out at 480 nM in data set [1] and 27 nM in data set [2]. Moreover, the Ratio IC50 in data set [3] was 18.

For the compound `Cc1ccc(COc2ccc3occc(=O)c3c2)cc1`, the IC50 was determined as 3490 nM in data set [1] and 6 nM in data set [2]. Further, the Ratio IC50 in data set [3] was 582.

In the case of `O=c1ccoc2ccc(OCc3ccc(Br)cc3)cc12`, the “inhibition (INH)” value in data set [4] and in data set [5] was “Active” in each case. Moreover, the IC50 in data set [1] amounted to 95 nM; in data set [2], 3.3 nM. The Ratio IC50 in data set [3] worked out at 29.

With `O=c1ccoc2ccc(OCc3ccc(Cl)cc3)cc12`, the IC50 in data set [1] was determined as 106 nM.

As to `Cc1cccc(COc2ccc3occc(=O)c3c2)c1`, the figures for the IC50 in data set [1] and in data set [2] were 1130 nM and 19 nM, respectively. For the same compound, the Ratio IC50 in data set [3] is 59.

`O=c1ccoc2ccc(OCc3cccc(F)c3)cc12`: the IC50 in data set [1] is 1230 nM; in data set [2] it was 13 nM. In addition, in data set [3], the Ratio IC50 turned out to be 95.

`O=c1ccoc2ccc(OCc3cccc(Br)c3)cc12`: the IC50 in data set [1] was determined as 386 nM; in data set [2], 2 nM. Also, the Ratio IC50 in data set [3] was found to be 193.

Regarding `N#Cc1cccc(COc2ccc3occc(=O)c3c2)c1`, the IC50 is 255 nM in data set [1] and 76 nM in data set [2]. The Ratio IC50 in data set [3] was determined as 3.

Regarding `O=c1ccoc2ccc(OCCc3ccccc3)cc12`, the IC50 was determined as 3120 nM in data set [1] and 21 nM in data set [2]. Moreover, in data set [3], the Ratio IC50 amounted to 149.
